Tests used:
Settings in all cases: Homo sapiens
[1] = substrate: CCCC[C@@H](C(=O)Nc1ccc2c(C)c(CC(=O)O)c(=O)oc2c1)n1cc([C@@](C)(NC(=O)c2ccsc2)C2CCC(C)CC2)nn1; experiment: (§1) Binding affinity to cathepsin S
In short: (§2)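 Cathepsin S at 0.6 nM in pH 6.1 100 mM sodium phosphate with 100 mM NaCl, 1 mM DTT, 1 mM EDTA and 0.001% Tween-20. Enzyme preincubated 5 min at 37 °C with five inhibitor concentrations (10-90% inhibition), in duplicate. Cbz-Leu-Arg-AMC added at 5 and 2.5 µM, then AMC read (ex 355/em 450 nm) over 5 min. Ki by Dixon method.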

[2] = substrate: CCCC[C@@H](C(=O)Nc1ccc2c(C)c(CC(=O)O)c(=O)oc2c1)n1cc([C@@](C)(NC(=O)c2ccsc2)C(C)C)nn1; experiment: as §1; in short: as §2
[3] = substrate: CCCC[C@@H](C(=O)Nc1ccc2c(C)c(CC(=O)O)c(=O)oc2c1)n1cc([C@@](C)(NC(=O)c2ccccc2)C2CCCCC2)nn1; experiment: as §1; in short: as §2
[4] = substrate: CCCC[C@@H](C(=O)Nc1ccc2c(C)c(CC(=O)O)c(=O)oc2c1)n1cc([C@@](C)(NC(=O)c2ccsc2)C2CCCCC2)nn1; experiment: as §1; in short: as §2
[5] = substrate: CCCC[C@@H](C(=O)Nc1ccc2c(C)c(CC(=O)O)c(=O)oc2c1)n1cc([C@@](C)(NC(=O)c2ccccc2)C(C)C)nn1; experiment: as §1; in short: as §2

B1: Cathepsin S (Homo sapiens), P25774 (protein)
chain: MKRLVCVLLVCSSAVAQLHKDPTLDHHWHLWKKTYGKQYKEKNEEAVRRLIWEKNLKFVMLHNLEHSMGMHSYDLGMNHLGDMTSEEVMSLMSSLRVPSQWQRNITYKSNPNRILPDSVDWREKGCVTEVKYQGSCGACWAFSAVGALEAQLKLKTGKLVSLSAQNLVDCSTEKYGNKGCNGGFMTTAFQYIIDNKGIDSDASYPYKAMDQKCQYDSKYRAATCSKYTELPYGREDVLKEAVANKGPVSVGVDARHPSFFLYRSGVYYEPSCTQNVNHGVLVVGYGDLNGKEYWLVKNSWGHNFGEEGYIRMARNKGNHCGIASFPSYPEI
Protein B1 has a Km [1] of 17 µM, a Km [2] of 300 µM and a Km [3] of 57 µM. For the same protein, the Km [4] was 13 µM and the Km [5] was 410 µM.

Source: ChEMBL document CHEMBL1137397, “Identification of selective, nonpeptidic nitrile inhibitors of cathepsin s using the substrate activity screening method” (J Med Chem, 2006)
